Laboratory results taken from ChEMBL document CHEMBL1133728, “Synthesis, structure, and neuroprotective properties of novel imidazolyl nitrones” (J Med Chem, 2000).

Assays:
[1] = system: Mus musculus; assay: In vivo induction of hypothermia in mice following 150 mg/Kg i.p.; assay type: functional
[2] = system: Mus musculus; assay: Inhibition of t-BHP (tert-butyl-hydro-peroxide) induced toxicity in mice following 150 mg/Kg i.p.; assay type: functional
Outline: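 Male NMRI mice (30–35 g) pretreated ip with 150 mg/kg in 0.2 mL saline/Tween, 30 min before icv injection of 70% t-BHP (22 mg/kg/μl). Lethality checked at 1, 2, 5, 24 h; value is percentage survival at 2 h versus t-BHP-only group; n = 10 per group.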

SMILES | Hypothermic effect [1] | Neuroprotection [2] [%]
CC(C)(C)/[N+]([O-])=C/c1ccccc1 | 0.9 °C | 57
Cn1c(/C=[N+](\[O-])C(C)(C)C)cnc1-c1ccccc1 | 0.69 °C | 0
CC(C)(C)/[N+]([O-])=C/c1c[nH]c(-c2ccoc2)n1 | 0.78 °C | 30
CC(C)(C)/[N+]([O-])=C/c1nc(-c2ccccc2)c[nH]1 | 1.42 degrees C | 0
CC(C)(C)/[N+]([O-])=C/c1c[nH]c(-c2ccsc2)n1 | 0.48 °C | 40
CC(C)(C)/[N+]([O-])=C/c1c[nH]c(-c2c[nH]cn2)n1 | 0.13 °C | 0
CC(C)(C)/[N+]([O-])=C/c1c[nH]c(-c2ccco2)n1 | 0.72 °C | 15
Cn1cc(/C=[N+](\[O-])C(C)(C)C)nc1-c1ccccc1 | 0.3 °C | 50
CC(C)(C)/[N+]([O-])=C/c1c[nH]c(-c2ccc(F)cc2)n1 | 2.01 °C | 67
CC(C)(C)/[N+]([O-])=C/c1c[nH]c(-c2cccc3ccccc23)n1 | 0.52 °C | 75
CC(C)(C)/[N+]([O-])=C/c1c[nH]c(-c2ccc3ccccc3c2)n1 | 1.62 °C | 94
CC(C)(C)/[N+]([O-])=C/c1c[nH]c(-c2ccc(C(F)(F)F)cc2)n1 | 2.16 °C | 80
CC(C)(C)/[N+]([O-])=C/c1c[nH]c(-c2ccccc2)n1 | 0.33 °C | 78
CC(C)(C)/[N+]([O-])=C/c1c[nH]c(-c2cccc(Cl)c2)n1 | 1.66 °C | 89
Cc1ccc(-c2nc(/C=[N+](\[O-])C(C)(C)C)c[nH]2)cc1 | 1.24 °C | 66
CC(C)(C)/[N+]([O-])=C/c1c[nH]c(-c2ccc(Cl)cc2)n1 | 1.32 °C | 89
CC(C)(C)/[N+]([O-])=C/c1c[nH]c(-c2ccc([N+](=O)[O-])cc2)n1 | 1.89 °C | 93
CC(C)(C)/[N+]([O-])=C/c1c[nH]c(-c2cccnc2)n1 | 0.75 °C | 0
CC(C)(C)/[N+]([O-])=C/c1c[nH]c(-c2nccs2)n1 | 0.38 °C | 0
CC(C)(C)/[N+]([O-])=C/c1c[nH]c(-c2ccccn2)n1 | 0.36 °C | 0
CC(C)(C)/[N+]([O-])=C/c1c[nH]c(-c2ccccc2Cl)n1 | 1.91 °C | 71
COc1ccc(-c2nc(/C=[N+](\[O-])C(C)(C)C)c[nH]2)cc1 | 0.53 degrees C | 53
CC(C)(C)/[N+]([O-])=C/c1c[nH]c(-c2ccncc2)n1 | 0.49 °C | 24
